This is an account of results in ChEMBL document CHEMBL4813982, “Novel pyrazolo[4,3-d]pyrimidine microtubule targeting agents (MTAs): Synthesis, structure-activity relationship, in vitro and in vivo evaluation as antitumor agents” (Bioorg Med Chem Lett, 2021).

Active and inactive are the calls of the source. No cut-off for these calls is given here.

What is called inhibition is the change of the read-out against control, counted positive when it falls. High values mean a strong effect, low ones a weak effect. As a reminder, the IC50 is the midpoint of a concentration-inhibition curve. A higher IC50 goes with a need for much substance. The term EC50 denotes the concentration at which the effect is half-maximal. Read a high EC50 as lower potency in that assay.

The target of data set [1] is T1, Tubulin (Homo sapiens) (UniProt P68371+Q9H4B7+P0DPH7+P68366+Q13509+Q71U36+P04350+Q3ZCM7+P07437+P68363+Q9BQE3+Q6PEY2+Q13885+Q9BVA1+Q9BUF5). The data set can be described thus: Inhibition of [3H]colchicine binding to tubulin (unknown origin) at 5 uM relative to control. Type of data set: protein-complex assay.
For another data set, the target named is Tubulin. Nature of the data set: Inhibition of tubulin assembly (unknown origin). Type of data set: protein-complex assay, Homo sapiens.
The subject of a further data set is OVCAR-8. Nature of the data set: Antiproliferative activity against human OVCAR-8 cells. Type of data set: functional, cell-based.
In a further data set the test system is NCI/ADR-RES. The data set can be described thus: Antiproliferative activity against human NCI/ADR-RES cells overexpressing Pgp. Type of data set: functional, cell-based.
Data set [2] is described as follows: Resistance ratio of IC50 for antiproliferative activity against human NCI/ADR-RES cells expressing Pgp to IC50 for antiproliferative activity against human OVCAR-8 cells. Type of data set: functional. The method in brief:
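Resistance ratio: IC50 in Pgp-overexpressing NCI/ADR-RES cells divided by IC50 in parental OVCAR-8 cells.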

Data set [3] relates to MCF7. Nature of the data set: Antiproliferative activity against human MCF7 cells. It is filed as functional, cell-based.
Data set [4] has as its system MCF7. The data set can be described thus: Antiproliferative activity against human MCF7 cells expressing TUBB3. Type of data set: functional, cell-based.
For data set [5], the system named is MCF7. The data set can be described thus: Antitumor activity against human MCF7 cells expressing TUBB3 xenografted in athymic mouse assessed as reduction in tumor growth at 10 mg/kg administered twice in a week. It is filed as functional, organism-based. (In general: In xenograft studies the graft and the host belong to different species.)
The nature of data set [6]: Toxicity in athymic mouse xenografted with human MCF7 cells expressing TUBB3 assessed as effect on body weight at 10 mg/kg administered twice in a week. It is filed as organism-based. The following applies: in vivo.
In data set [7] the target is T1, Tubulin (Homo sapiens). Nature of the data set: Inhibition of [3H]colchicine binding to tubulin (unknown origin) at 0.5 uM relative to control. Type of data set: protein-complex assay.
The nature of data set [8]: Resistance ratio of EC50 for antiproliferative activity against human MCF7 cells expressing TUBB3 to EC50 for antiproliferative activity against human MCF7 cells. Type of data set: functional. The method in brief:
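Resistance ratio: EC50 in MCF-7 cells overexpressing βIII-tubulin divided by EC50 in parental wild-type MCF-7 cells.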

For data set [9], the system named is MCF7. Nature of the data set: Potency index, ratio of EC50 of paclitaxel to EC50 of compound for antiproliferative activity against human MCF7 cells. It is filed as functional.
The subject of data set [10] is MCF7. The data set can be described thus: Potency index, ratio of EC50 of paclitaxel to EC50 of compound for antiproliferative activity against human MCF7 cells expressing TUBB3. Type of data set: functional.

In turn, `CN(c1ccc(OC(F)(F)F)cc1)c1nc(Cl)nc2cnn(C)c12` had an inhibition at Tubulin (Homo sapiens) [1] of 64%. Moreover, the half-maximal inhibitory concentration (IC50) against Tubulin was 2.9 µM; in the data set on OVCAR-8, 0.88 µM; with NCI/ADR-RES, 0.73 µM. Moreover, in [2], the “Ratio IC50” value is on record as 0.83.

With `CC(=O)O[C@H]1C(=O)[C@@]2(C)[C@H]([C@H](OC(=O)c3ccccc3)[C@]3(O)C[C@H](OC(=O)[C@H](O)[C@@H](NC(=O)c4ccccc4)c4ccccc4)C(C)=C1C3(C)C)[C@]1(OC(C)=O)CO[C@@H]1C[C@@H]2O` [PACLITAXEL], the EC50 is 0.194 µM with MCF7 [3] and 2.07 µM in the data set with MCF7 [4]. The molecule also showed a 50% inhibitory concentration (IC50) in the data set on OVCAR-8 of 0.0053 µM. Also, the TGI result in the data set on MCF7 [5] is “Active”. For the same molecule, the Activity entry in [6] is reported as “Toxic”.

Turning to `CCOc1ccc(N(C)c2nc(Cl)nc3cnn(C)c23)cc1`, the results for the inhibition at Tubulin (Homo sapiens) [1] and on Tubulin (Homo sapiens) [7] were 99% and 88%, respectively. Moreover, the IC50 amounted to 0.42 µM against Tubulin, 0.002 µM with OVCAR-8 and 0.004 µM in the data set on NCI/ADR-RES. Besides, the concentration giving a half-maximal response (EC50) in the data set on MCF7 [3] amounted to 0.0077 µM; in the data set with MCF7 [4], 0.0097 µM. The “Ratio EC50” value in [8] is on record as 1.3; with MCF7 [9], 25; in the data set on MCF7 [10] it was 220. Besides, the “Ratio IC50” value in data set [2] was 2.

Regarding `COc1ccc2c(c1)CCCN2c1nc(C)nc2c(Cc3ccccc3)c[nH]c12`, the inhibition on Tubulin (Homo sapiens) [1] amounted to 43%.

For `COc1ccc(N(C)c2nc(C)nc3ccn(C)c23)cc1`, the inhibition on Tubulin (Homo sapiens) [1] is 99%; at Tubulin (Homo sapiens) [7], 79%.

In turn, `COc1ccc(N(C)c2nc(C)nc3c(Cc4ccccc4)c[nH]c23)cc1` came in with an IC50 on Tubulin of 21 µM.

`COc1ccc(Nc2nc(Cl)nc3cnn(C)c23)cc1` showed an inhibition at Tubulin (Homo sapiens) [1] of 7.1%. In addition, the IC50 at Tubulin was over 20 µM; in the data set with OVCAR-8, over 5 µM; in the data set with NCI/ADR-RES it was over 5 µM.

With `CC(C)Oc1ccc(N(C)c2nc(Cl)nc3cnn(C)c23)cc1`, the inhibition at Tubulin (Homo sapiens) [1] is 85%. In addition, the IC50 against Tubulin was determined as 1.1 µM; in the data set on OVCAR-8 it was 0.049 µM; in the data set with NCI/ADR-RES, 0.044 µM. In addition, the “Ratio IC50” value in data set [2] turned out to be 0.89.

Turning to `CSc1ccc(N(C)c2nc(Cl)nc3cnn(C)c23)cc1`, the figures for the inhibition at Tubulin (Homo sapiens) [1] and on Tubulin (Homo sapiens) [7] were 93% and 64%, respectively. Moreover, the half-inhibitory concentration (IC50) came to 0.82 µM against Tubulin, 0.031 µM in the data set on OVCAR-8 and 0.017 µM with NCI/ADR-RES. For the same molecule, the “Ratio IC50” value in data set [2] worked out at 0.54.

As for `COc1ccc(N(C)c2nc(Cl)nc3cnn(C)c23)cc1F`, the inhibition amounted to 97% on Tubulin (Homo sapiens) [1] and 77% on Tubulin (Homo sapiens) [7]. Further, the concentration for half-maximal inhibition (IC50) was 0.74 µM at Tubulin, 0.009 µM in the data set with OVCAR-8 and 0.007 µM in the data set on NCI/ADR-RES. Further, the EC50 with MCF7 [3] was found to be 0.0017 µM; with MCF7 [4], 0.0026 µM. For the same molecule, the “Ratio EC50” value in data set [8] amounted to 1.6; in the data set on MCF7 [9], 100; in the data set on MCF7 [10], 600. The “Ratio IC50” value in data set [2] is recorded as 0.77.

`COc1ccc(N(C)c2nc(C)nc3cc[nH]c23)cc1` registered an inhibition at Tubulin (Homo sapiens) [1] of 60%. At Tubulin, inhibition was half-maximal at 10 µM (IC50).

For `COc1ccc2c(c1)CCCN2c1nc(Cl)nc2cnn(C)c12`, the inhibition is 94% at Tubulin (Homo sapiens) [1] and 68% at Tubulin (Homo sapiens) [7]. Also, the IC50 came to 0.42 µM against Tubulin, 0.017 µM in the data set on OVCAR-8 and 0.008 µM with NCI/ADR-RES. Moreover, in [2], the “Ratio IC50” value was 0.47.

`COc1ccc(N(C)c2nc(C)nc3c(Cc4ccccc4)cn(C)c23)cc1`: the inhibition at Tubulin (Homo sapiens) [1] was determined as 92%; on Tubulin (Homo sapiens) [7], 73%. The half-inhibitory concentration (IC50) against Tubulin stood at 0.48 µM.

Consider `COc1ccc(Nc2nc(C)nc3cc[nH]c23)cc1`, for which, at Tubulin (Homo sapiens) [1], the inhibition was 0%.
